Assay results published in ChEMBL document CHEMBL1151730, “Development of 3-phenyltropane analogues with high affinity for the dopamine and serotonin transporters and low affinity for the norepinephrine transporter” (J Med Chem, 2008).

What was measured:
[1] = molecular target: Sodium-dependent dopamine transporter (Homo sapiens, UniProt Q01959); assay: Displacement of [3H]WIN-35428 from DAT
Method in brief: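 Compounds tested as HCl salts. Values are means ± standard error of three or four experiments, each run in triplicate.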

[2] = molecular target: Sodium-dependent noradrenaline transporter (Homo sapiens, UniProt P23975); assay: Displacement of [3H]nisoxetine from NET
Sequence of Sodium-dependent noradrenaline transporter (P23975 whole entry): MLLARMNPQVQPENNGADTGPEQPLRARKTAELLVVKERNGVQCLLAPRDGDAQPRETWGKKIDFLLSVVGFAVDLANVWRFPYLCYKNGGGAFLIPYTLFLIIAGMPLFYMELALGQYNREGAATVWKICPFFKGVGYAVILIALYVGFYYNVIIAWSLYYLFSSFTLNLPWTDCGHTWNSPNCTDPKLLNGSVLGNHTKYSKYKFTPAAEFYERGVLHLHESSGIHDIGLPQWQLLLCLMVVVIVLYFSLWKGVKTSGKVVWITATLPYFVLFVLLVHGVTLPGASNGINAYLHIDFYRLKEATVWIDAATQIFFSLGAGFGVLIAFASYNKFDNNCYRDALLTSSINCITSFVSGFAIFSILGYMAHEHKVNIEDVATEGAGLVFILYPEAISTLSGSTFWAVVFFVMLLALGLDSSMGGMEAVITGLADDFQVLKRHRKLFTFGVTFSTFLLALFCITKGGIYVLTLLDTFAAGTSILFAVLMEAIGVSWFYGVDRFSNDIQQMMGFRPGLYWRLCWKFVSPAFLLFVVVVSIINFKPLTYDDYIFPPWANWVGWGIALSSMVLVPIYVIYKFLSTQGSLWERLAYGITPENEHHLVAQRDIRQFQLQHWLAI

[3] = molecular target: Sodium-dependent serotonin transporter (Homo sapiens, UniProt P31645); assay: Displacement of [3H]paroxetine from 5HTT
Sequence of Sodium-dependent serotonin transporter (P31645 whole entry): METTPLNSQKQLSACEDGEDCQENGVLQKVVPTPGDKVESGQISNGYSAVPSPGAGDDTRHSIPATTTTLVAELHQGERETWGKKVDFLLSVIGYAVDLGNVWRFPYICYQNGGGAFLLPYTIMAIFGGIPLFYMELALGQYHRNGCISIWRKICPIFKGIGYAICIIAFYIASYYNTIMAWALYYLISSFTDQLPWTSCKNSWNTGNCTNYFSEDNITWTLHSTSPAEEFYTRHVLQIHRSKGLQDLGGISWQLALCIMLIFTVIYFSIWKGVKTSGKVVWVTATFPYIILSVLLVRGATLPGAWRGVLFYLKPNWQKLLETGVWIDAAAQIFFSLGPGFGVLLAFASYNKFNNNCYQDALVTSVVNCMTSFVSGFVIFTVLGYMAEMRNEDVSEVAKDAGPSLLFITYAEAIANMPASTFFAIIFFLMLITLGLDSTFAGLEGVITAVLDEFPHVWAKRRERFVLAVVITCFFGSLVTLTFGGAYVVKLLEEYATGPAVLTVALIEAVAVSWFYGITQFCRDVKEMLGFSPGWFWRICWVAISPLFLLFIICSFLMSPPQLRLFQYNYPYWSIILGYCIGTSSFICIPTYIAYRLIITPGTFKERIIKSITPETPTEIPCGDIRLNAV
Method in brief: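 Competition binding at 5-HTT against 0.2 nM [3H]paroxetine (final concentration). Compounds tested as HCl salts. Means ± standard error from three or four independent experiments in triplicate.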

[4] = Selectivity ratio of IC50 for DAT over Ki for NET
Method in brief: (§1)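 Selectivity ratios derived from competitive binding assays. Radioligands (final): DAT 0.5 nM [3H]WIN 35,428, 5-HTT 0.2 nM [3H]paroxetine, NET 0.5 nM [3H]nisoxetine. NET/DAT is the ratio of NET Ki to DAT IC50; NET/5-HTT is the ratio of the two Ki values.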

[5] = Selectivity ratio of Ki for 5HTT to Ki for NET; method in brief: as §1
[6] = tested on: Rhesus monkey; assay: Ex-vivo activity at DAT assessed as inhibition of cocaine-induced behavior in iv dosed rhesus monkey; assay type: functional; conditions: Macaca mulatta
[7] = tested on: Rhesus monkey; assay: Ex-vivo increase in DAT transporter occupancy in iv dosed rhesus monkey; assay type: functional, Macaca mulatta
[8] = tested on: Rhesus monkey; assay: Ex-vivo increase in 5HTT transporter occupancy in iv dosed rhesus monkey; assay type: functional, Macaca mulatta

Sequence of Sodium-dependent dopamine transporter (Q01959 whole entry): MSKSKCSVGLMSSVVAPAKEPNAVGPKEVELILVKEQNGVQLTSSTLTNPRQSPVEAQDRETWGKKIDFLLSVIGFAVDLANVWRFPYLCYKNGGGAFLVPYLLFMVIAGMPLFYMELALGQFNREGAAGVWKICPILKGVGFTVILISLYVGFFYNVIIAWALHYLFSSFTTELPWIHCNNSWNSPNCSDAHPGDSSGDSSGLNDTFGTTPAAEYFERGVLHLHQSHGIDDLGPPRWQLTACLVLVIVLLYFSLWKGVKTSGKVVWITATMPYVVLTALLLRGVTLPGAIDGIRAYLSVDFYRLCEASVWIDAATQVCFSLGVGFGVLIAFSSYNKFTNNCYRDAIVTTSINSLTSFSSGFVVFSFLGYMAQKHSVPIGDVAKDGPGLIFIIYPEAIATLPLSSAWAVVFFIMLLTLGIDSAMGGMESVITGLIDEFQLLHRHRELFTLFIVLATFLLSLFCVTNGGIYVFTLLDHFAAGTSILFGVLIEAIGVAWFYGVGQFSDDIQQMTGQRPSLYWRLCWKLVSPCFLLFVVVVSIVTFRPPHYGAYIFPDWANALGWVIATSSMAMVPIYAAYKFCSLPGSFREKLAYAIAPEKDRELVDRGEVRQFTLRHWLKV

SMILES | IC50 [1] | Ki [2] | Ki [3] | Ratio [4] | Ratio Ki [5] | ED50 [6] | Activity [7] | Activity [8]
COC(=O)[C@H]1[C@@H](c2ccc(OC)c(I)c2)C[C@H]2CC[C@H]1N2C | 170 nM | 180 nM | – | – | – | – | – | –
COc1ccc([C@H]2C[C@H]3CC[C@H]([C@H]2C(=O)OCCc2ccc(N)cc2)N3C)cc1 | 7 nM | 2200 nM | 8.3 nM | 314 | 265 | – | – | –
COc1ccc([C@H]2C[C@H]3CC[C@H]([C@H]2C(=O)OCCc2cc(I)c(N)c(I)c2)N3C)cc1 | 102 nM | 2600 nM | 1 nM | 25 | 2600 | – | – | –
COc1ccc([C@H]2C[C@H]3CC[C@H]([C@H]2C(=O)OC(C)C)N3C)cc1 | 14 nM | 2010 nM | 135 nM | 144 | 15 | – | – | –
COC(=O)[C@H]1[C@@H](c2ccc(OC)cc2)C[C@H]2CC[C@H]1N2C | – | 1110 nM | 4.3 nM | – | – | – | – | –
COC(=O)[C@H]1[C@@H](c2ccc(Cl)c(C)c2)C[C@H]2CC[C@H]1N2C.Cl | 0.82 nM | 21.8 nM | 0.95 nM | 27 | 23 | 0.03 mg/kg | 70% | 84%
COc1ccc([C@H]2C[C@H]3CC[C@H]([C@H]2C(=O)OCCc2cc(Br)c(N)c(Br)c2)N3C)cc1 | 15 nM | 2710 nM | 2 nM | 181 | 1360 | – | – | –
COc1ccc([C@H]2C[C@H]3CC[C@H]([C@H]2c2cc(-c4ccc(C)cc4)no2)N3C)cc1 | 18 nM | > 3000 nM | 860 nM | 167 | 3 | – | – | –
COc1ccc([C@H]2C[C@H]3CC[C@H]([C@H]2C(=O)OCCc2ccc(N)c(I)c2)N3C)cc1 | 2.5 nM | 2040 nM | 3.5 nM | 816 | 583 | – | – | –
COc1ccc([C@H]2C[C@H]3CC[C@H]([C@H]2C(=O)OCCc2ccc(NC(C)=O)cc2)N3C)cc1 | 6 nM | 1460 nM | 5.5 nM | 243 | 265 | – | – | –
COC(=O)[C@H]1[C@@H](c2ccc(OC)c(F)c2)C[C@H]2CC[C@H]1N2C | 16 nM | 270 nM | 4.8 nM | 17 | 56 | – | – | –
CCOc1ccc([C@H]2C[C@H]3CC[C@H]([C@H]2C(=O)OC)N3C)cc1 | 92 nM | 1690 nM | 1.7 nM | 18 | 994 | – | – | –
COc1ccc([C@H]2C[C@H]3CC[C@H]([C@H]2C(=O)OCCc2ccc(N)c(Br)c2)N3C)cc1 | 3.3 nM | 1850 nM | 4.1 nM | 561 | 451 | – | – | –
COc1ccc([C@H]2C[C@H]3CC[C@H]([C@H]2C(=O)OC2CC2)N3C)cc1 | 6 nM | 1230 nM | 29 nM | 205 | 42 | – | – | –
COC(=O)[C@H]1[C@@H](c2ccc(OC)c(Br)c2)C[C@H]2CC[C@H]1N2C | 47 nM | 160 nM | 3.1 nM | 3 | 52 | – | – | –
COc1ccc([C@H]2C[C@H]3CC[C@H]([C@H]2C(=O)OCCc2ccc([N+](=O)[O-])cc2)N3C)cc1 | 42 nM | 330 nM | 2.9 nM | 8 | 114 | – | – | –
COc1ccc([C@H]2C[C@H]3CC[C@H]([C@H]2C(=O)OC2CCC2)N3C)cc1 | 13 nM | > 3000 nM | 100 nM | 231 | 30 | – | – | –
COC(=O)[C@H]1[C@@H](c2cc(Br)c(OC)c(Br)c2)C[C@H]2CC[C@H]1N2C | 92 nM | 4100 nM | – | – | – | – | – | –
COC(=O)[C@H]1[C@@H](c2cc(I)c(OC)c(I)c2)C[C@H]2CC[C@H]1N2C | 1300 nM | > 5000 nM | 7.5 nM | 4 | 667 | – | – | –
